Tests used:
Adenosine A2 receptor [1] = target: T1, Adenosine A2 receptor (Rattus norvegicus, UniProt P29276+P30543); assay: Inhibitory affinity for adenosine A2 receptor using [3H]N-ethyladenosine-5'-uronamide; type: protein assay
Adenosine receptor A1 [2] = target: T2, Adenosine receptor A1 (Rattus norvegicus, UniProt P25099); assay: Affinity for adenosine A1 receptor using [3H]-N6 -(phenylisopropyl)-adenosine (R)-[3H]-PIA in rat brain.; type: tissue-based
T2 sequence (P25099 whole entry): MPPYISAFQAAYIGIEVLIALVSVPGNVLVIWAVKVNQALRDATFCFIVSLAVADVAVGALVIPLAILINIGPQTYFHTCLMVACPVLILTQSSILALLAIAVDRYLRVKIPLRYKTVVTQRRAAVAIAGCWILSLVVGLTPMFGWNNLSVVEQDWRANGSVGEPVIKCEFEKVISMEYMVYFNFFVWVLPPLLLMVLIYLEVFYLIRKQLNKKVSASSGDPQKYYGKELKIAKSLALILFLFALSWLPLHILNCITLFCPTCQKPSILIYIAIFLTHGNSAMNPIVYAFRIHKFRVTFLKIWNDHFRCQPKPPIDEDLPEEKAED
Summary of the method: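 Rat cerebral cortex membranes were incubated with 1 nM (R)-[3H]PIA and a range of competitor concentrations. Each point was run in triplicate, in at least three separate experiments.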

[3] = target: T3, Adenosine receptors; A1 & A2 (Rattus norvegicus) (UniProt P29276+P25099+P30543); assay: Selectivity ratio between Ki for adenosine A2 and A1 receptors; type: protein assay
[4] = target: T3, Adenosine receptors; A1 & A2 (Rattus norvegicus); assay: Relative affinities for Adenosine A2 and Adenosine A1 receptors; type: protein assay
[5] = target: T4, Adenosine receptor A1 (Rattus norvegicus) (UniProt P25099); assay: Percentage inhibition of [125I]APNEA binding to Adenosine A1 receptor from rat brain after 45 min incubation at 10 nM
T4 sequence (whole entry): T2 sequence (P25099 whole entry)
Summary of the method: (§1)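 Rat cerebral cortex membranes pretreated with adenosine deaminase (0.5 unit/mL, 20 min, 37 °C). Incubated with ligand at the stated concentration for 45 min at 37 °C, then washed three times in Tris/MgCl2/EDTA buffer pH 8.26 with 0.02% Chaps. Then 10⁻⁴ M IBMX for 18 h at 25 °C, washed twice and deaminase-treated again. Untreated membranes went through every step as controls.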

[6] = target: T4, Adenosine receptor A1 (Rattus norvegicus); assay: Percentage inhibition of [125I]APNEA binding to adenosine A1 receptor from rat brain after 45 min incubation at 1 nM; summary of the method: as §1
[7] = target: T4, Adenosine receptor A1 (Rattus norvegicus); assay: Percentage inhibition of [125I]APNEA binding to adenosine A1 receptor from rat brain after 45 min incubation at 10 nM; summary of the method: as §1
Adenosine A2 receptor [8] = target: T1, Adenosine A2 receptor; assay: Inhibition of [3H]N-ethyladenosine-5'-uronamide binding to Adenosine A2 receptor of rat striatal membrane
Adenosine receptor A1 [9] = target: T5, Adenosine receptor A1 (Bos taurus, UniProt P28190); assay: Affinity for Adenosine A1 receptor using [125I]APNEA in calf brain.
T5 sequence (P28190 whole entry): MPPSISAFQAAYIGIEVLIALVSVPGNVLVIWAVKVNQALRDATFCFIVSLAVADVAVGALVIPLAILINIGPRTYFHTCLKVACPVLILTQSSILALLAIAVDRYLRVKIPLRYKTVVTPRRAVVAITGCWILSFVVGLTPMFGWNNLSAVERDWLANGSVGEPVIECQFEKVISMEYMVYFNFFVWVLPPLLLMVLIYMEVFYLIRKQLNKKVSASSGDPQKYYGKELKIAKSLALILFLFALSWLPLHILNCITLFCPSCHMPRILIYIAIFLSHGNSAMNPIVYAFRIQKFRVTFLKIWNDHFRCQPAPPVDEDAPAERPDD
Summary of the method: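 Bovine cerebral cortex membranes were pretreated with adenosine deaminase (0.5 unit/mL, 20 min, 37 °C). Membranes (40 µg) were incubated with 125I-APNEA and competitor for 1 h at 37 °C. Separation was by dilution in cold Tris-HCl/MgCl2/EDTA buffer, pH 8.26, with 0.02% Chaps, then glass-filter filtration and gamma counting. Nonspecific binding was defined with 10⁻⁵ M (R)-PIA.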

[10] = target: T4, Adenosine receptor A1 (Rattus norvegicus); assay: Percentage inhibition of [125I]APNEA binding to adenosine A1 receptor from rat brain after 45 min incubation at 500 nM
Summary of the method: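 Adenosine deaminase-treated rat cerebral cortex membranes were exposed to the ligand for 45 min at 37 °C. They were washed three times, held in buffer with 10⁻⁴ M IBMX for 18 h at 25 °C, washed and re-treated with deaminase. Residual sites were measured by 125I-APNEA saturation (0.1–2.5 nM) against untreated membranes carried through the same procedure.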

Adenosine receptor A1 [11] = target: T2, Adenosine receptor A1; assay: Affinity for A1 adenosine receptor using [3H]-N6 -(phenylisopropyl)-adenosine (R)-[3H]-PIA in rat brain; type: tissue-based
Summary of the method: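 Rat cerebral cortex membranes pretreated with adenosine deaminase (0.5 unit/mL, 20 min, 37 °C). Competition against 1 nM (R)-[3H]PIA over a range of ligand concentrations, in triplicate, in at least three experiments. […] For irreversible ligands the value is an apparent Ki.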

## O=C(Cc1ccc(NC(=O)Cc2ccc(Nc3ncnc4c3ncn4C3O[C@H](CO)[C@@H](O)[C@H]3O)cc2)cc1)NCC/N=C(\S)Nc1ccc(S(=O)(=O)[O-])cc1.[Na+] (stereo partly specified)
Adenosine A2 receptor [1]
  Ki: 70 nM
Adenosine receptor A1 [2]
  Ki: 51.1 nM
[3]
  Ratio: 1.37

## O=C(Cc1ccc(NC(=O)Cc2ccc(Nc3ncnc4c3ncn4C3O[C@H](CO)[C@@H](O)[C@H]3O)cc2)cc1)NCC/N=C(\S)Nc1cccc(N=C=S)c1 (stereo partly specified)
[4]
  Ratio: 203
[5]
  inhibition: > 90%
[6]
  inhibition: 62%
[7]
  inhibition: > 90%
Adenosine A2 receptor [8]
  Ki: 176 nM

## CCCn1c(=O)c2nc(-c3ccc(OCC(=O)NCC=O)cc3)[nH]c2n(CCC)c1=O
Adenosine receptor A1 [9]
  Ki: 3.17 nM
[10]
  inhibition: 0%
Adenosine receptor A1 [11]
  Ki: 266 nM

From ChEMBL document CHEMBL1124458, “Electrophilic derivatives of purines as irreversible inhibitors of A1 adenosine receptors” (J Med Chem, 1989)
